Experimental findings from ChEMBL document CHEMBL4400539, “Discovery of a Novel Chemotype of Histone Lysine Methyltransferase EHMT1/2 (GLP/G9a) Inhibitors: Rational Design, Synthesis, Biological Evaluation, and Co-crystal Structure” (J Med Chem, 2019) are described below.

As usually defined, the IC50 is the concentration at which inhibition is half-maximal. As a reminder, the Ki is a measure of affinity in units of concentration, obtained from inhibition or displacement.

The target in data set [1] is DNA (cytosine-5)-methyltransferase 3B (Homo sapiens) (UniProt Q9UBC3). Put plainly: Inhibition of N-terminal GST-tagged recombinant full length human DNMT3b (2 to 853 residues) using bacteriophage lambda DNA as substrate preincubated for 20 mins followed by [3H]-SAM and measured after 60 mins by scintillation counting.
In data set [2] the target is Histone acetyltransferase p300 (Homo sapiens) (UniProt Q09472). Put plainly: Inhibition of recombinant human P300 at 10 to 25 uM using biotinylated-Histone H4 peptide (1 to 21 residues) as substrate preincubated for 30 mins followed by substrate addition and measured after 60 mins in presence of SAM by AlphaLISA assay relative to control.
Chain of Histone acetyltransferase p300 (Homo sapiens) (Q09472 whole entry, the tested form may be a part): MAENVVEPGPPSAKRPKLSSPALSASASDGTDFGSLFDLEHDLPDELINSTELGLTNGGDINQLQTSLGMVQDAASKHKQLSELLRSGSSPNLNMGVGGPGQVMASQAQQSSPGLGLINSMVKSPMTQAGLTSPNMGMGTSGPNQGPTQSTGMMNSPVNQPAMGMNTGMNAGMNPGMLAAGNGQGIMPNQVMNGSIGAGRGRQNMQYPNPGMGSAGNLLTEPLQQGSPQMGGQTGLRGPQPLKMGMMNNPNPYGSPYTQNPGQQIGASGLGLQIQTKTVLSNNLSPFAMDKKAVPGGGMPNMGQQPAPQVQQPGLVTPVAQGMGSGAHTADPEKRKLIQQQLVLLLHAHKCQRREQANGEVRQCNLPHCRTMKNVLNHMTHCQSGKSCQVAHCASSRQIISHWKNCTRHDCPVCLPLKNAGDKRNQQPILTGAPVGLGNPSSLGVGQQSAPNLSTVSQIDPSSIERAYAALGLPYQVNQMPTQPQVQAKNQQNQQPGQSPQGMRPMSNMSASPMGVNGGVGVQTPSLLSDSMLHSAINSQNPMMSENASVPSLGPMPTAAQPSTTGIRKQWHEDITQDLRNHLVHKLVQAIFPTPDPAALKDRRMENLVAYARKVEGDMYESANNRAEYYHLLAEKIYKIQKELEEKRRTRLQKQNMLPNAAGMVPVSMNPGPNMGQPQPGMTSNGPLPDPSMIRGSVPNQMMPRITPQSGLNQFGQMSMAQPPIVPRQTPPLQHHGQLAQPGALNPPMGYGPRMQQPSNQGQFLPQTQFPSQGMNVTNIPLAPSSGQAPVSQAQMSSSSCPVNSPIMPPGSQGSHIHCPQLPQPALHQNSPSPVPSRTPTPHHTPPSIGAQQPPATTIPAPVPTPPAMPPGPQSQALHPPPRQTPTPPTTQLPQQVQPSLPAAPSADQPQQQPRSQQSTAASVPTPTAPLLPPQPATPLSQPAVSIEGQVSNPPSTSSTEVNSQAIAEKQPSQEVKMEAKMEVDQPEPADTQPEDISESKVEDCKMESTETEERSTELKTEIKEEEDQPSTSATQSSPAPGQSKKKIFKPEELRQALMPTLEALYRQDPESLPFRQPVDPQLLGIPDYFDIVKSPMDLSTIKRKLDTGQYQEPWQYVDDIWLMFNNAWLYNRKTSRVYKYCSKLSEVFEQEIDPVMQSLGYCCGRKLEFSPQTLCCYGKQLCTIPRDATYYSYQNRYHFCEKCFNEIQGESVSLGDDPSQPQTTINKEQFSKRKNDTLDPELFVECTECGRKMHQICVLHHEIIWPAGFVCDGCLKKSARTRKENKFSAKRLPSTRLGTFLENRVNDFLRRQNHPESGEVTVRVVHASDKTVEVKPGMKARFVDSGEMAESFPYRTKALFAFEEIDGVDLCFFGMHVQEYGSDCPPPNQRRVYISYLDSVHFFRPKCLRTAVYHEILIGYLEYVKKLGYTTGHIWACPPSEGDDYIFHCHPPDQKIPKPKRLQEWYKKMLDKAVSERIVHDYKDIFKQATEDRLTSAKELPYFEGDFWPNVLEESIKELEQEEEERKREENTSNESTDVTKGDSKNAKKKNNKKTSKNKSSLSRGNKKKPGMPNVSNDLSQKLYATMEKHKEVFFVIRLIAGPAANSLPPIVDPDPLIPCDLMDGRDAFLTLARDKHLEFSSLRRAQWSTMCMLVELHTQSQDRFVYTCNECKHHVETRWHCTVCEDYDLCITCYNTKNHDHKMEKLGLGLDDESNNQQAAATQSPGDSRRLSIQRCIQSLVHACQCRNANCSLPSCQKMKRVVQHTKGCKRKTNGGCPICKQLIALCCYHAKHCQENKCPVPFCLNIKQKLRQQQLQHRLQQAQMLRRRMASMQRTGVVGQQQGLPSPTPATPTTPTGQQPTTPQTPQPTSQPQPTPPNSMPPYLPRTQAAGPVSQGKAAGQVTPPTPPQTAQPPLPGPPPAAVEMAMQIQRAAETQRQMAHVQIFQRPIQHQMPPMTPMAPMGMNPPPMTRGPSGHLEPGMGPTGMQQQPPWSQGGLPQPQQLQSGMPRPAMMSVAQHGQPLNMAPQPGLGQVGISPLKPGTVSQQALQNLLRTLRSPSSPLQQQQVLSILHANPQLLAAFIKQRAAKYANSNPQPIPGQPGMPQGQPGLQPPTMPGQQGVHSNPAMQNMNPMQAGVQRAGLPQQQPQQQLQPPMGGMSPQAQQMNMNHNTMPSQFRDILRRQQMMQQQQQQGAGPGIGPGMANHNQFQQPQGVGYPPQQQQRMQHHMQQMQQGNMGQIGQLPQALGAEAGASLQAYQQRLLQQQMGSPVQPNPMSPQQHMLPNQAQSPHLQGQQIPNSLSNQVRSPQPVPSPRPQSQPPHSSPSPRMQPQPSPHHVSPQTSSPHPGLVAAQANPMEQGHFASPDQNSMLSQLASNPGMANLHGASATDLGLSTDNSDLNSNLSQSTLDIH
The target of data set [3] is Protein arginine N-methyltransferase 3 (Homo sapiens) (UniProt O60678). Put plainly: Inhibition of recombinant human PRMT3 at 10 to 25 uM using biotinylated-Histone H4 peptide (1 to 21 residues) as substrate preincubated for 30 mins followed by substrate addition and measured after 60 mins in presence of SAM by AlphaLISA assay relative to control. In outline: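 Biotinylated H4(1–21) peptide plus SAM then added for 60 min: PRMT1 0.9 nM, peptide 100 nM, SAM 2 μM; PRMT3 23 nM, peptide 50 nM, SAM 10 μM. Anti-H4R3me AlphaLISA; 10 and 25 μM; three experiments, mean ± SD.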
Chain of Protein arginine N-methyltransferase 3 (Homo sapiens) (O60678 2-531 limits assumed): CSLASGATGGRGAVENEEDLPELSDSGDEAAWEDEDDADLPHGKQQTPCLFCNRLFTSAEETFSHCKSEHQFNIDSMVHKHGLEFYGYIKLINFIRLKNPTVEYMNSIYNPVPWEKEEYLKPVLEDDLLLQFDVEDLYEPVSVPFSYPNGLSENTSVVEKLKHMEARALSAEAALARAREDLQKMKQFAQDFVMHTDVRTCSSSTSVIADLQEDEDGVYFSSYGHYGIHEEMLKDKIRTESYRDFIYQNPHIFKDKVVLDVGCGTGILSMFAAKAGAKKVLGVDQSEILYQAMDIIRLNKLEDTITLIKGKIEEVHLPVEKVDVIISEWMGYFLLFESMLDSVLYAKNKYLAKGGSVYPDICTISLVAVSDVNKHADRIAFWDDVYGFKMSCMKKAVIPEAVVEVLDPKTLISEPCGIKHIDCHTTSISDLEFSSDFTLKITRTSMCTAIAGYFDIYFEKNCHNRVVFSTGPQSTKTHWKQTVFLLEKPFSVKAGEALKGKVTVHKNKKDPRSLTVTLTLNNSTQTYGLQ
Background: Bead proximity is the source of the signal in Alpha formats.

In data set [4] the target is T1, Histone-lysine N-methyltransferase EHMT2 (Homo sapiens, UniProt Q96KQ7).
T1 sequence (Q96KQ7 whole entry): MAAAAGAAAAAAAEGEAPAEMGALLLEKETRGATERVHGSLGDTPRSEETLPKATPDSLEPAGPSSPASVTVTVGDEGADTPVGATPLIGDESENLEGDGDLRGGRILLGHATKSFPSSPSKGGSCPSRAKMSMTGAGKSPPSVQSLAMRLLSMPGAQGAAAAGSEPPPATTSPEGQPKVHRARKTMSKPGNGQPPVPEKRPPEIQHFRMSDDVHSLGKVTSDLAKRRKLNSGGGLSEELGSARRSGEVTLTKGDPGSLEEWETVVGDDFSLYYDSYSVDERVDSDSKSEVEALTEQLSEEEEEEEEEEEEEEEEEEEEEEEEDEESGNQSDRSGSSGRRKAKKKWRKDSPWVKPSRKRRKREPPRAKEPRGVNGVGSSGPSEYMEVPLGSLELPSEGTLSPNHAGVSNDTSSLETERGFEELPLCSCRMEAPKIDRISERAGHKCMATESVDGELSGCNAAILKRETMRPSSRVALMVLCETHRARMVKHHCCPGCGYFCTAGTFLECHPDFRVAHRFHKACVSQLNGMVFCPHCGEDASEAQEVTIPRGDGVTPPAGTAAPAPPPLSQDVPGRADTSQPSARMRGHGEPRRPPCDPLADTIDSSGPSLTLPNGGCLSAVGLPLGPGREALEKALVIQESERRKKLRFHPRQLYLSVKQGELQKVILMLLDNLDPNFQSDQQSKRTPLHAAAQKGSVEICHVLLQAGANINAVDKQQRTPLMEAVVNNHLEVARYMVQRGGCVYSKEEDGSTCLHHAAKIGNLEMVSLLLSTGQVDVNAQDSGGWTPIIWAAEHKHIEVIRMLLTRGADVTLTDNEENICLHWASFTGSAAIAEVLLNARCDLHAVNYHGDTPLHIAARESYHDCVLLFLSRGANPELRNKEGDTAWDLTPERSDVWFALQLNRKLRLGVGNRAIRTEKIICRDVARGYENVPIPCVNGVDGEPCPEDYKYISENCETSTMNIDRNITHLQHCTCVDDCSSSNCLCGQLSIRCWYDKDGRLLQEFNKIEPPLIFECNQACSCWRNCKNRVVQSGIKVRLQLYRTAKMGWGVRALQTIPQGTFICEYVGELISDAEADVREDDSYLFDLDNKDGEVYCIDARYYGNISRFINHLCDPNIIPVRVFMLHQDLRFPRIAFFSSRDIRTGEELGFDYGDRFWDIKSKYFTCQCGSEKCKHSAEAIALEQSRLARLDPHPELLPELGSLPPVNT
Kind of data set: Inhibition of recombinant human G9a using biotinylated-Histone H3 peptide (1 to 21 residues) after 30 mins in presence of SAM by AlphaLISA assay.

The target in data set [5] is T1, Histone-lysine N-methyltransferase EHMT2. Put plainly: Competitive inhibition of recombinant human G9a using biotinylated-Histone H3 peptide (1 to 21 residues) as substrate at varying concentration after 30 mins in presence SAM by Lineweaver-Burk plot analysis.
For a further data set, the system named is MCF7. Put plainly: Cytotoxicity against human MCF7 cells assessed as reduction in cell viability at 0.05 to 50 uM after 48 to 72 hrs by MTT assay. The data set is classed as cell-based. The following applies: mcf7, 50 µM. In outline:
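MCF-7, MDA-MB-231 and U-343 cells exposed 24, 48 and 72 h to 0.05, 0.5, 5 and 50 μM compound; viability by MTT reduction to formazan versus vehicle; mean ± SD of at least three independent experiments.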
In general terms: Tetrazolium dyes change colour on reduction, which living cells bring about.

Data set [6] is described as follows: Metabolic stability in human liver microsomes assessed as parent compound turn over percentage at 1 mM preincubated for 5 mins followed by NADPH addition and measured for 60 mins by UHPLC analysis. The following applies: read-out: Drug metabolism. The class given is ADME, Microsome. For orientation: Liver microsomes are a subcellular fraction often used to study metabolism.

Molecules are shown by their SMILES. The source made the active and inactive calls. The calls are words filed in the database; no cut-off is given here.

`COc1cc2c(cc1OCCCN1CCCC1)N=C(C1CCCCC1)CN=C2NC1CCN(C(C)C)CC1`: the inhibition result in data set [1], in data set [2] and in data set [3] was “inactive” in each case. Moreover, the concentration for half-maximal inhibition (IC50) in data set [4] came to 23 nM. Further, the inhibition constant (Ki) in data set [5] turned out to be 13.8 nM. In addition, the Activity entry in the data set with MCF7 is on record as “Toxic”. The metabolised at 1 h in data set [6] was determined as 2.25%.
